According to ChEMBL document CHEMBL4715860 (J Med Chem, 2020):
Active and inactive are the calls of the source. The calls are words filed in the database; no cut-off is given here.

Assays:
[1] = Metabolic stability in CD1 mouse hepatocytes assessed as parent compound remaining at 5 uM incubated for 3 hrs by LC-MS analysis; format: ADME, cell-based, Hepatocyte; conditions: read-out: Stabilty
In short: (§1)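 Cryopreserved primary hepatocytes in suspension (CD-1 mouse, Sprague-Dawley rat, Beagle dog, human). Compound diluted from 10 mM DMSO stock to 5 μM final. Sampled at 0, 15, 60, 90 and 180 min, protein precipitated with ACN plus internal standard, supernatant analysed by LC−MS. Run in duplicate. 7-ethoxycoumarin as positive control. Hepatocyte-free medium incubations as negative control.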

[2] = Metabolic stability in human hepatocytes assessed as parent compound remaining at 5 uM incubated for 3 hrs by LC-MS analysis; format: ADME, cell-based, Hepatocyte; conditions: read-out: Stabilty; in short: as §1
[3] = Intrinsic clearance in CD1 mouse hepatocytes assessed per million cells at 5 uM incubated for 3 hrs by LC-MS analysis; format: ADME, cell-based, Hepatocyte; conditions: read-out: CLH
In short: (§2)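 Cryopreserved primary hepatocytes in suspension from CD-1 mouse, Sprague-Dawley rat, Beagle dog and human. Compound at 5 μM final (from 10 mM DMSO stock). Samples taken at 0, 15, 60, 90 and 180 min and quenched with ACN plus internal standard. Parent quantified by LC-MS. Hepatocyte-free medium incubations served as negative control; 7-ethoxycoumarin as positive control. Duplicate; CLint per 10^6 cells and t1/2.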

[4] = Intrinsic clearance in Beagle dog hepatocytes assessed per million cells at 5 uM incubated for 3 hrs by LC-MS analysis; format: ADME, cell-based, Canis lupus familiaris, Hepatocyte; conditions: read-out: CLH
In short: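 Cryopreserved Beagle dog hepatocytes in suspension with compound at 5 μM (final, from 10 mM DMSO stock). Sampled at 0, 15, 60, 90 and 180 min, ACN-precipitated and analysed by LC-MS. Duplicates; 7-ethoxycoumarin as positive control, hepatocyte-free medium as negative control. CLint given per 10^6 cells, mean ± SEM (n = 2).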

[5] = Metabolic stability in Beagle dog hepatocytes assessed as half-life at 5 uM incubated for 3 hrs by LC-MS analysis; format: ADME, cell-based, Canis lupus familiaris, Hepatocyte; in short: as §2
[6] = Elimination half life in C57BL/6J mouse plasma at 10 mg/kg, po administered once a day for 4 consecutive days by mass spectrometry based UHPLC analysis; format: ADME, organism-based; conditions: time 4 day, read-out: beta t1/2 (converted)
In short: (§3)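 Female C57BL/6J mice given 10 mg/kg p.o. in 20% Captisol once daily for 4 consecutive days. Plasma and brain sampled after the final dose on day 4, n = 3 per time point.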

[7] = Cmax in C57BL/6J mouse brain at 10 mg/kg, po administered once a day for 4 consecutive days by mass spectrometry based UHPLC analysis; format: ADME, organism-based; set-up: route oral, dose 10 mg/kg, time 4 day; in short: as §3
[8] = AUC (0 to 8 hrs) in C57BL/6J mouse brain at 10 mg/kg, po administered once a day for 4 consecutive days by mass spectrometry based UHPLC analysis; format: ADME, organism-based; set-up: route oral, time 4 day, dose 10 mg/kg; in short: as §3
[9] = Cmax in C57BL/6J mouse plasma at 25 mg/kg, po administered as single dose by mass spectrometry based UHPLC analysis; format: ADME, organism-based; set-up: route oral, dose 25 mg/kg
In short: (§4)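 One oral dose of 25 mg/kg to female C57BL/6J mice. Plasma and brain concentrations followed over time, n = 3 per time point (mean).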

[10] = Tmax in C57BL/6J mouse plasma at 25 mg/kg, po administered as single dose by mass spectrometry based UHPLC analysis; format: ADME, organism-based
In short: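 Female C57BL/6J mice given a single oral dose of 25 mg/kg. Plasma and brain levels followed over time (n = 3 per time point, mean). Tmax is the time of maximal concentration.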

[11] = Elimination half life in C57BL/6J mouse plasma at 25 mg/kg, po administered as single dose by mass spectrometry based UHPLC analysis; format: ADME, organism-based; conditions: read-out: beta t1/2 (converted); in short: as §4
[12] = AUC (0 to 8 hrs) in C57BL/6J mouse plasma at 25 mg/kg, po administered as single dose by mass spectrometry based UHPLC analysis; format: ADME, organism-based; set-up: time < 8 hr, route oral, dose 25 mg/kg; in short: as §4
[13] = Clearance in C57BL/6J mouse plasma at 25 mg/kg, po administered as single dose by mass spectrometry based UHPLC analysis; format: ADME, organism-based; in short: as §4
[14] = Cmax in C57BL/6J mouse brain at 25 mg/kg, po administered as single dose by mass spectrometry based UHPLC analysis; format: ADME, organism-based; set-up: route oral, dose 25 mg/kg; in short: as §4
[15] = Elimination half life in C57BL/6J mouse brain at 25 mg/kg, po administered as single dose by mass spectrometry based UHPLC analysis; format: ADME, organism-based; conditions: read-out: beta t1/2 (converted); in short: as §4
[16] = AUC (0 to 8 hrs) in C57BL/6J mouse brain at 25 mg/kg, po administered as single dose by mass spectrometry based UHPLC analysis; format: ADME, organism-based; set-up: time < 8 hr, route oral, dose 25 mg/kg; in short: as §4
Mus musculus [17] = test: In vivo inhibition of PI3Kalpha in C57BL/6J mouse assessed as increase in plasma glucose concentration at 25 mg/kg, po measured after 8 hrs by glucoseoxidase-peroxide coupled colorimetric assay; format: functional, organism-based
In short: (§5)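 Female C57BL/6J mice given one oral dose (25 mg/kg); plasma insulin and glucose monitored over time, mean ± SEM.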

Mus musculus [18] = test: In vivo inhibition of PI3Kalpha C57BL/6J mouse assessed as increase in plasma insulin concentration at 25 mg/kg, po measured after 8 hrs by ELISA; format: functional, organism-based; in short: as §5
Mus musculus [19] = test: In vivo inhibition of mTORC2 in C57BL/6J mouse assessed as reduction in PKB/Akt phosphorylation at Ser473 in brain at 25 mg/kg, po measured after 0.5 to 2 hrs by Western blot analysis; format: functional, organism-based; conditions: time 0.5-2 hrs
In short: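 Time course in female C57BL/6J mice after 25 mg/kg p.o.: cortex taken at set time points and western blotted for pS6 and pPKB. Signals quantified against α-tubulin as % of control cortex; n = 3 per time point and n = 9 controls. Brain compound level measured in the same mice.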

[20] = Toxicity in Balb/c nude mouse assessed as change in body weight at 150 mg/kg, po administered once daily for 14 days measured for 7 days starting from post last dose; format: organism-based; conditions: in vivo, 504 h, time 21 day
Mus musculus [21] = test: Protection against Tsc1-GFAP knockout induced mortality in Balb/c mouse assessed as increase in survival rate at 50 mg/kg, po administered twice daily; format: functional, organism-based
In short: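 Tsc1GFAPCKO mice (conditional Tsc1 inactivation mainly in glia) dosed orally starting at P21, at 10 mg/kg or 50 mg/kg bid (n = 10 and 7). Survival recorded to P90, with censoring at P90. Compared with vehicle and everolimus by log-rank test.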

remaining at 3 h, 5 µM [1]: 48.4% | remaining at 3 h, 5 µM [2]: 44% | hepatocyte CLint at 5 µM [3]: 4.3 µL/min/1e6 cells | hepatocyte CLint at 5 µM [4]: 1.8 µL/min/1e6 cells | half-life at 5 µM [5]: 8.17 h | half-life [6]: 2.2 h | Cmax [7]: 1320 ng/mL | AUC at 96 h [8]: 3050 ng·h/mL | Cmax [9]: 1830 ng/mL | Tmax [10]: 0.2 h | half-life [11]: 2.4 h | AUC(0-t) at 8 h [12]: 10300 ng·h/mL | CL/F [13]: 40.5 mL/min/kg | Cmax [14]: 3340 ng/mL | half-life [15]: 2.4 h | AUC(0-t) at 8 h [16]: 17100 ng·h/mL
SMILES: C[C@@H]1COCCN1c1nc(-c2cnc(N)cc2C(F)F)nc(N2[C@H](C)COC[C@@H]2C)n1
inhibition (Mus musculus [17]): inactive | inhibition (Mus musculus [18]): inactive | inhibition (Mus musculus [19]): Active | Activity [20]: Non-Toxic | Activity (Mus musculus [21]): Active
